Activity, inhibition and IC50 data for 16 molecules are collected here from ChEMBL document CHEMBL4414557, “Labdanes, Withanolides, and Other Constituents from Physalis nicandroides” (J Nat Prod, 2019).

The subject of assay [1] is Saccharomyces cerevisiae. In words: Activation of yeast alpha-glucosidase type 1 at 100 uM using p-Nitrophenyl alpha-D-glucopyranoside as substrate preincubated for 10 mins followed by incubation with substrate for 15 mins and measured after 5 mins by microplate reader analysis relative to control. A digest of the protocol: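 Yeast α-glucosidase type I (25 μL, 0.2 U mL−1 in PBS) with glutathione (25 μL, 3 mM) in phosphate buffer (67 mM, pH 6.8). Samples were added in DMSO–H2O 1:1 and preincubated 10 min at 37 °C. Then p-nitrophenyl α-D-glucopyranoside (25 μL, 23.2 mM) was added, 15 min at 37 °C with agitation. Stopped with 1 M Na2CO3; A405 read. % vs negative control; triplicate, mean ± SD.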

For assay [2], the target named is Acetylcholinesterase (Electrophorus electricus) (UniProt O42275). Put plainly: Activation of Electrophorus electricus AChE at 100 uM using acetylthiocholine iodide as substrate preincubated for 30 mins followed by substrate addition and measured after 5 mins by Ellman's method relative to control.
Chain of Acetylcholinesterase (Electrophorus electricus) (O42275 24-633 limits assumed): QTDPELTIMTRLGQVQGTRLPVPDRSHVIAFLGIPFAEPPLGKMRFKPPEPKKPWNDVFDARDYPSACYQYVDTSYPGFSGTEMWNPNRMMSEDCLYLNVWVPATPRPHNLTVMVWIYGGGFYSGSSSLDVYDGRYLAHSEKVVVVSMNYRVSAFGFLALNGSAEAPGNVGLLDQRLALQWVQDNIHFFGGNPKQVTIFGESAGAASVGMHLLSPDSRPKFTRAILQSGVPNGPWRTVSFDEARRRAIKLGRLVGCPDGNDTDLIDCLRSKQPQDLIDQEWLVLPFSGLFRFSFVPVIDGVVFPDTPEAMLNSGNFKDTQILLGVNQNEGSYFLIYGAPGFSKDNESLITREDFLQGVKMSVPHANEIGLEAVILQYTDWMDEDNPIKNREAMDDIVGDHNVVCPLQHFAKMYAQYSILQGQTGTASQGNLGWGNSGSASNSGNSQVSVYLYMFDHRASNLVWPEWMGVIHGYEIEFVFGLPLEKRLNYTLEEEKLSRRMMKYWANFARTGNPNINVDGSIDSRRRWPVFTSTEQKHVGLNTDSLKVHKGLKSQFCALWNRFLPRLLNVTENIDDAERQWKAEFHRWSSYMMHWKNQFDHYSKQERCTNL
Assay [3] relates to Saccharomyces cerevisiae. Put plainly: Inhibition of yeast alpha-glucosidase type 1 at 100 uM using p-Nitrophenyl alpha-D-glucopyranoside as substrate preincubated for 10 mins followed by incubation with substrate for 15 mins and measured after 5 mins by microplate reader analysis. A digest of the protocol: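 Sample in DMSO–H2O 1:1 added to PBS (67 mM, pH 6.8) with glutathione (3 mM in PBS) and enzyme (0.2 U mL−1 in PBS), preincubated 10 min at 37 °C. p-Nitrophenyl α-D-glucopyranoside (23.2 mM in PBS) then added, 15 min at 37 °C with agitation. Stopped with 1 M Na2CO3, read at 405 nm after 5 min. Percent inhibition versus negative control, triplicate. Quercetin positive control.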

In assay [4] the target is Acetylcholinesterase (Electrophorus electricus) (UniProt O42275). Put plainly: Inhibition of Electrophorus electricus AChE at 100 uM using acetylthiocholine iodide as substrate preincubated for 30 mins followed by substrate addition and measured after 5 mins by Ellman's method relative to control.
For the next assay, the target named is Acetylcholinesterase (Electrophorus electricus, UniProt O42275). Put plainly: Inhibition of Electrophorus electricus AChE using acetylthiocholine iodide as substrate preincubated for 30 mins followed by substrate addition and measured after 5 mins by Ellman's method. For orientation: In Ellman's method for cholinesterases, released thiocholine reacts with DTNB.
Chain of Acetylcholinesterase (O42275 whole entry): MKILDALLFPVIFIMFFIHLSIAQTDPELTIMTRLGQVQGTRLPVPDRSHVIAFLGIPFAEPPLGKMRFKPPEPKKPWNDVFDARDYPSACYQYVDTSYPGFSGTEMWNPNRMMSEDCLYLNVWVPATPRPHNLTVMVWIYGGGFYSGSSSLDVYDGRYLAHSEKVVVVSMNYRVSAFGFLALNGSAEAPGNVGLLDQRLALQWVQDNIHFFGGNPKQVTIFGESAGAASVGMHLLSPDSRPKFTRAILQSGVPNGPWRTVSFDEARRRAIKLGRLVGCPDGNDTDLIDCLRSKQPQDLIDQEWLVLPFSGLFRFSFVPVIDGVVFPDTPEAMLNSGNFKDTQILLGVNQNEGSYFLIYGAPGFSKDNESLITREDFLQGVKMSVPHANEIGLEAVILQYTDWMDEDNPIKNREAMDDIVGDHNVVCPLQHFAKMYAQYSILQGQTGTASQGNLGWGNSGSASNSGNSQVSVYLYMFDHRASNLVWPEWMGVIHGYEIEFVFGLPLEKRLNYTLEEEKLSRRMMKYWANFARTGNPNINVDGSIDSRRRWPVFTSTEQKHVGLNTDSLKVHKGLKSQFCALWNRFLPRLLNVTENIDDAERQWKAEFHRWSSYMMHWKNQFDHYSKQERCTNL

pIC50: −log10 of the molar value. The source made the active and inactive calls. The rule behind the calls is not given here.

Consider `C=C(CC[C@@H]1[C@@]2(C)CCCC(C)(C)[C@@H]2CC[C@@]1(C)O)[C@H](O)CO`, for which the figures for the Activity (in the assay on Saccharomyces cerevisiae [1]; in assay [2]) were 1.1 to 29.4% and 6.7 to 96%, respectively.
A word on the inhibition: it is the percentage by which the read-out fell short of the control. As for `CC(=O)O[C@H]1C[C@H]([C@@](C)(O)[C@H]2CC(C)=C(C)C(=O)O2)[C@@]2(C)CC[C@H]3[C@@H](C[C@@H](OC(C)=O)[C@@]4(Cl)CC=CC(=O)[C@]34C)[C@@]12O`, the inhibition result in the assay with Saccharomyces cerevisiae [3] was “Active”. In addition, the Activity in assay [2] is 6.7 to 96%.
Consider `C=C(CC[C@@H]1[C@@]2(C)CCCC(C)(C)[C@@H]2CC[C@@]1(C)O)[C@@H](O)CO`, for which the Activity with Saccharomyces cerevisiae [1] was 1.1 to 29.4%; in assay [2] it was 6.7 to 96%.
For the molecule `C=C(C)C(C)(O)CC[C@@H](C)[C@H]1CC[C@H]2[C@@H]3CC=C4C[C@@H](O)CC[C@]4(C)[C@H]3CC[C@]12C` (stereo partly drawn), the inhibition result in the assay with Saccharomyces cerevisiae [3] is “Active”. The same molecule yielded an inhibition in assay [4] of 24%.
As for `C/C(=C\CO)CC[C@@H]1[C@@]2(C)CCCC(C)(C)[C@@H]2CC[C@@]1(C)O`, the Activity with Saccharomyces cerevisiae [1] lay within 1.1 to 29.4%; in assay [2], 6.7 to 96%.
By pIC50 is commonly meant the negative decadic logarithm of the IC50, by convention in mol/L. In the assay with Saccharomyces cerevisiae [1], `C=C1CC[C@H]2C(C)(C)CCC[C@]2(C)[C@H]1Cc1occc1C` showed an Activity of 1.1 to 29.4%. Moreover, the inhibition in assay [4] turned out to be 57.5%. The same molecule showed a pIC50 at Acetylcholinesterase of 4.19.
Regarding `C=C1CC[C@H]2C(C)(C)CCC[C@]2(C)[C@H]1C[C@H](O[C@@H]1O[C@H](CO)[C@@H](O)[C@H](O)[C@H]1O)/C(C)=C/COC(=O)CC(C)C`, the results for the Activity (with Saccharomyces cerevisiae [1]; in assay [2]) were 1.1 to 29.4% and 6.7 to 96%, respectively.
On to `CC(=O)O[C@H]1C[C@H]([C@@](C)(O)[C@H]2CC(C)=C(C)C(=O)O2)[C@@]2(C)CC[C@H]3[C@@H](C[C@H]4O[C@]45CC=CC(=O)[C@]35C)[C@@]12O`, for which the inhibition entry in the assay on Saccharomyces cerevisiae [3] was “Active”. In assay [2], this molecule returned an Activity of 6.7 to 96%.
On to `C=C1CC[C@H]2C(C)(C)CCC[C@]2(C)[C@H]1C[C@@H](O)/C(C)=C/CO`, for which the Activity with Saccharomyces cerevisiae [1] was 1.1 to 29.4%; in assay [2], 6.7 to 96%.
On to `C=C1CC[C@H]2C(C)(C)CCC[C@]2(C)[C@H]1C[C@H](O)/C(C)=C/CO`, for which the Activity in the assay on Saccharomyces cerevisiae [1] lay in the range of 1.1 to 29.4%; in assay [2] it was 6.7 to 96%.
`C=C1CC[C@H]2C(C)(C)CCC[C@]2(C)[C@H]1C[C@H](O[C@@H]1O[C@H](COC(C)=O)[C@@H](OC(C)=O)[C@H](OC(C)=O)[C@H]1OC(C)=O)/C(C)=C/COC(=O)CC(C)C`: the inhibition result in the assay with Saccharomyces cerevisiae [3] was “Active”. Further, the Activity in assay [2] was 6.7 to 96%.
Turning to `C=C1CC[C@H]2C(C)(C)CCC[C@]2(C)[C@H]1C[C@H](O[C@@H]1O[C@H](CO)[C@@H](O)[C@H](O)[C@H]1O)/C(C)=C/CO`, the Activity with Saccharomyces cerevisiae [1] lay within 1.1 to 29.4%; in assay [2] it was 6.7 to 96%.
For the molecule `CC(=O)O[C@H]1C[C@H]([C@@](C)(O)[C@H]2CC(C)=C(C)C(=O)O2)[C@@]2(C)CC[C@H]3[C@@H](C[C@@H](O)[C@@]4(Cl)CC=CC(=O)[C@]34C)[C@@]12O`, the inhibition result in the assay on Saccharomyces cerevisiae [3] was “Active”. The same molecule displayed an Activity in assay [2] of 6.7 to 96%.
`C=C1CC[C@H]2C(C)(C)CCC[C@]2(C)[C@H]1CC(=O)/C(C)=C/CO`: the Activity in the assay with Saccharomyces cerevisiae [1] lay in the range of 1.1 to 29.4%; in assay [2], 6.7 to 96%.
For `CO[C@@H]1CC(=O)[C@]2(C)[C@H]3CC[C@]4(C)[C@@H]([C@@](C)(O)[C@H]5CC(C)=C(C)C(=O)O5)C[C@H](OC(C)=O)[C@]4(O)[C@@H]3C[C@H]3O[C@]32C1`, the inhibition result in the assay with Saccharomyces cerevisiae [3] was “Active”. The molecule further registered an Activity in assay [2] of 6.7 to 96%.
As for `C=C1CC[C@H]2C(C)(C)CCC[C@]2(C)[C@H]1CC/C(=C/CO)CO`, in the assay with Saccharomyces cerevisiae [3], the inhibition entry was “Active”. Also, in assay [4], the inhibition came out at 33.9%.
